# Only some compounds are listed: those with a hit (about 2.9% of all), similar ones and a draw of the others.
# NLRP3 yeast inh – NALP3 inhibition in yeast; inhibition, % at 10 µM; hit rate 0.39% among 330,000; AID 2825; Yeast reconstituted NLRP3/ASC/caspase-1, beta-gal luminescence, 24 h;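 active means inhibition of 50% or more; inactive means inhibition below 50%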;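 further: plate controls were induced DMSO wells for no effect and uninduced yeast grown without galactose for full effect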
# NALP1 yeast inh – blocks the NALP1 inflammasome reconstituted in yeast. inhibition, % at 10 µM. S. cerevisiae NALP1/ASC/caspase-1 growth, X-gal OD620, 72 h. hit rate 0.61% among 280,000; in the data active means inhibition mostly above about 24%, no sharp cut-off; inactive means mostly below about 32%
# VIM-2 inhibitor – inhibitors of Pseudomonas aeruginosa VIM-2 metallo-beta-lactamase | purified VIM-2, nitrocefin hydrolysis, epi-absorbance fluorescence | inhibition, % at 5.6 µM | hit rate 0.89% among 290,000;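 active means inhibition above the mean of all tested compounds plus 3 SD, cutoff set per screening run, cut at about 7.5% in these data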;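 further: red hydrolysis product quenches plate fluorescence so inhibitors raise well fluorescence; 0% = enzyme with DMSO and 100% = DMSO without enzyme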
# PolyA inhibitor – yeast polyadenylation inhibition; activity score, % at 12 µM; S. cerevisiae SKY197-pL101 polyadenylation reporter, beta-gal luminescence; efflux-impaired pdr1/pdr3 knockout yeast; score 100 = 6 SD above DMSO; hit rate 0.02% among 300,000;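 active means lowest replicate activity score at least 50, where 100 means six control SD above control mean; inconclusive means lowest score under 50 but half or more replicates reach 50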;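 further: yeast exposed to compound for 9 h at 30 °C; higher score means more reporter readthrough which indicates perturbed polyadenylation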
# Mot1-301 SUMO – SUMOylation pathway inhibition by Mot1-301 growth rescue; growth rescue, % at 18.8 µM; S. cerevisiae Mot1-301 growth rescue, ATP luminescence, 38.5C; percent above DMSO median, 100 means doubled; hit rate 1% among 320,000; AID 2716;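 active means every valid replicate shows activation above 250% relative to neutral control wells; inactive means the rest, any valid replicate at or below 250%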;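 further: OY570 slx delta 5 strain wells were the positive control but not used for scaling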
# IMP-1 inh – inhibitors of Pseudomonas aeruginosa IMP-1 metallo-beta-lactamase; purified IMP-1, nitrocefin hydrolysis, epi-absorbance fluorescence; inhibition, % at 5.6 µM; hit rate 0.45% among 290,000; AID 1556;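 active means inhibition above the mean plus 3 SD of all compounds in the same screening run, cut at about 4.5% in these data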;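 further: 0% = IMP-1 with DMSO and 100% = DMSO wells lacking enzyme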
#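 System – purified recombinant IMP-1 beta-lactamase · Input – IMP-1 dispensed at 0.2 nM · Timing – 15 min preincubation plus 25 min reaction at 25 °C · Signal – Epi-absorbance fluorescence, 480 nm excitation, 530 nm emission · Measure – percent IMP-1 inhibition derived from blank-referenced optical density · Controls – Enzyme-plus-DMSO low control, enzyme-free DMSO high control · Replication – singlicate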
# Mot1 SUMO dose – SUMO pathway inhibitors in yeast Mot1-301 growth. shares compounds with Mot1-301 SUMO. S. cerevisiae Mot1-301 galactose growth, ATP luminescence, 24 h; -100 = growth of slx-deleted rescue strain. growth activity, percent, % at 42 µM. 2,300 tested, under 10 active. AID 493004;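 active means Signal drops as the depositor expects, and the fitted half-maximal dose is no more than ten times the top valid tested dose; inconclusive means Poor fit, or a flat curve whose signal drops by 30% to 70%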;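 further: more negative values mean stronger growth rescue toward the control strain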
# Starred values were filed as active, the others as inactive; u = inconclusive; x = no result shown; + = active, no number; [ ] = another dose, or the depositor's remark.
SMILES,NLRP3 yeast inh,NALP1 yeast inh,VIM-2 inhibitor,PolyA inhibitor,Mot1-301 SUMO,IMP-1 inh,Mot1 SUMO dose
CCOC(=O)c1sc(NC(=O)C(CC)OC(=O)c2ccco2)nc1C (stereo unspecified),7,8,0,-20,889*,-2,0
Cc1nn(C(=O)c2cc([N+](=O)[O-])ccc2Cl)c(C)c1Br,20,18,0,4,-13,3,x
CCOc1cc(/C=N/NC(=O)N/N=C/c2ccc(O)c(OCC)c2)ccc1O,-4,x,x,-1,7,x,x
Cc1ccc(NC(=O)CC2CS(=O)(=O)CC2CC(=O)Nc2ccc(C)c(C)c2)cc1C (stereo unspecified),2,0,-6,14,440*,-3,0
O=C(N1CCCCC1)C1(S(=O)(=O)c2ccccc2)CC=CC1,-7,28,-2,6,-26,-4,x
CCOCCCNC(=O)C(c1ccc(C)cc1)N(Cc1cccs1)C(=O)c1ccccn1 (stereo unspecified),3,0,-1,-2,17,-3,x
C[C@@H]1COC(=O)[C@H](CC(=O)OC(C)(C)C)C/C=C\C[C@@H](CC(=O)NCCO)C(=O)N1,17,x,x,x,1,x,x
COc1ccc(N2CCN(C(=O)Cn3nnc(-c4ccc(OC)c(OC)c4)n3)CC2)cc1,18,28,-1,-7,385*,-2,0
CC1CCCN(CCCNC(=O)c2cc3c(s2)-c2ccccc2OC3)C1 (stereo unspecified),6,32,0,5,2,1,x
Cc1ccc(S(=O)(=O)NN2C(=O)c3ccccc3NC2c2ccccc2F)cc1 (stereo unspecified),9,-2,1,-6,429*,-2,1
Cc1ccc(Oc2ccccc2NC(=O)C2=COCCO2)cc1,22,x,x,26,416*,x,0
CC(NC(=O)[C@@H](C)NC(=O)[C@@H]1Cc2ccccc2CN1C(=O)OC(C)(C)C)c1ccccc1 (stereo partly specified),13,-13,-2,-1,12,-5,x
Fc1ccc(CN(Cc2ccccc2)C(c2cccs2)c2nnnn2C2CCCCC2)cc1 (stereo unspecified),17,2,-2,5,162,-3,x
Cc1c(C(=O)N2CCOCC2)c(S(=O)(=O)Nc2cccc(Br)c2)c(C)n1C,22,11,1,6,553*,0,1
Cc1ccc(NS(=O)(=O)c2ccc3c(c2)N(C)CCO3)cc1,3,17,1,-17,-25,1,x
Cc1ccc(S(=O)(=O)N2CCOC2CNC(=O)C(=O)NCc2ccc(Cl)cc2)cc1 (stereo unspecified),8,4,1,-10,50,0,x
O=C(O)c1ccc(N=C2NC(=O)C(CO)(CO)S2)cc1,12,12,0,4,767*,-2,0
COc1cccc(-c2c(-c3cc(OC)cc(OC)c3)n(C)c3ccc(-c4cnc(N5CCOCC5)nc4)cc23)c1,1,x,x,x,29,x,x
c1ccc(CCCc2nc(-c3cccnc3)no2)cc1,20,8,-1,-14,628*,-1,0
CC(Oc1ccc(F)cc1)C(=O)Nc1ccccc1C(=O)N1CCCCC1 (stereo unspecified),18,x,x,x,-5,x,x
CCCCCN(C(=O)CCC(=O)OCC(=O)Nc1cccc(CC)c1)c1c(N)n(CCCC)c(=O)[nH]c1=O,-8,x,x,7,45,x,x
CCCCCCC1(C)NC(=S)N(c2ccccc2)N1 (stereo unspecified),19,16,-3,0,84,-5,x
Cc1ccc(/C=N/NC(=O)c2cccc(NC(=O)c3ccccc3Cl)c2)o1,2,2,-3,-4,-18,-3,x
CC(=O)Nc1cccc(C(=O)OCC(=O)NCc2ccc(F)cc2)c1,-8,3,0,7,453*,-1,0
CS(=O)(=O)N1CCCC(C(=O)NCc2ccco2)C1 (stereo unspecified),5,17,0,1,384*,-3,0
SMILES,NLRP3 yeast inh,NALP1 yeast inh,VIM-2 inhibitor,PolyA inhibitor,Mot1-301 SUMO,IMP-1 inh,Mot1 SUMO dose
CSCC(C)N1CCC(CCC(=O)NC2CC2)CC1 (stereo unspecified),5,12,-4,8,-11,-1,x
Cc1ccc(N2CC(C(=O)N3CCC(C(=O)NC(C)(C)C)CC3)CC2=O)cc1 (stereo unspecified),6,14,2,4,41,0,x
C/C(=N\NC(=S)Nc1ccccc1)C1Cc2ccccc2C(=O)O1 (stereo unspecified),40,x,1,11,393*,-1,0
Cc1sc2ncnc(N/N=C/c3cccc(O)c3)c2c1C,15,24,-1,25,-9,-3,x
O=C(CCc1nc2sc3c(c2c(=O)[nH]1)CCCC3)N1CCN(c2ccccc2)CC1,12,x,x,-8,772*,x,0
C=CCn1c(CCC)nc2ccccc21,4,5,-2,-9,634*,-2,0
N#CCN(N=Nc1ccccc1)c1ccccc1,22,10,-5,-6,617*,-2,1
CN(C)c1cccc(C(=O)Nc2cc(C(F)(F)F)ccc2-n2cnc3ccccc32)c1,6,14,-4,30,400*,-6,0
Cc1cccc(NC(=O)CCc2ccccc2)c1,31,-3,-2,2,520*,-2,0
Cc1ccc(-c2nc(N/N=C/c3ccncc3)c3ccccc3n2)cc1,8,-5,0,-9,29,-2,x
CNC(=O)Nc1cc(NC(=O)NC)cc(C(F)(F)F)c1,24,23,-4,5,586*,-1,0
COC(=O)c1ccc(NC(=O)c2cccnc2)cc1,22,6,-1,8,4,-3,x
COc1ccc(N2C(=O)CSC23CCCCC3)cc1,-1,-68,-2,-6,+,-7,1
COc1ccc(CCNc2cc(C)[nH]c(=O)c2)cc1OC,4,19,-1,4,-4,-1,x
COc1ccc(N2CCN(C(c3cccs3)C(C)NS(C)(=O)=O)CC2)cc1 (stereo unspecified),0,17,-5,11,379*,-4,1
Cc1cccc(OCCN2CSC(=S)N(C)C2)c1,49,-8,-3,9,372*,-6,0
CCOc1ccc(Br)cc1S(=O)(=O)NC1=NCCCCC1,14,x,x,x,-3,x,x
CCOC(=O)N1CCN(C(=O)/C(=C/c2ccc(N(C)C)cc2)NC(=O)c2ccccc2)CC1,17,x,x,x,3,x,x
CCn1c(=S)sc2c(=O)n(CC(=O)Nc3cccc(Cl)c3)c(C)nc21,17,-2,0,-3,28,1,x
COc1ccc(/C=C2\SC(=S)N(CCCC(=O)Nc3cc(C)on3)C2=O)cc1OC,-7,6,0,-9,+,-1,0
Cc1ccc(S(=O)(=O)Nc2n[nH]nc2C(=O)NC2CCCCC2)cc1,5,0,-2,-7,517*,-3,0
O=C1CCC(/C=C/c2ccccc2)=NN1Cc1ccc(Cl)c(Cl)c1,29,-5,-1,-8,659*,2,0
